PMC4254850 (Clinical cancer research : an official journal of the …, 2014)
Entries after “also recorded” stand apart in the source; their conditions may differ.

Assays:
[1] = system: AKT phosphorylation (pAKT) in platelet-rich plasma (PRP); experiment: AKT phosphorylation in platelet-rich plasma; assay type: in vivo, human
Method in brief: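 Oral single-dose run-in (Cycle 0, Day 1): citrated blood taken pre-dose and at 1, 2, 6, 24, 48 and 72 h, plus pre-dose on Cycle 1, Day 15. Spun 200 × g, 4°C, 15 min; PRP stabilised with phosphatase inhibitor, lysed with PMSF-containing buffer, snap-frozen. Phospho- and total AKT by quantitative electrochemiluminescent assay with recombinant active AKT standard curve per plate and spiked QC samples. p-AKT/total AKT expressed as % change from pre-treatment.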

advanced solid tumors = experiment: Tumor response; assay type: in vivo, human
Method in brief: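 Response assessed by RECIST v1.1 using imaging at baseline and every two cycles in patients dosed orally, QD or BID, in 28-day cycles. Response data summarised with descriptive statistics.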

[2] = Plasma pharmacokinetics, LC/MS/MS, non-compartmental analysis; assay type: in vivo, human; conditions: for AUC(0-t) / Cmax / half-life: human, plasma, po
class III PI3K = conditions: cited from earlier work

## CS(=O)(=O)N1CCc2c(-c3cnc(N)nc3)nc(N3CCOCC3)nc21 [CH5132799]
[1]; achieved at dose levels of 32 mg
  Maximal inhibition of p-AKT in PRP compared to baseline: approximately 50%
[1]; after single dose
  Duration of target engagement (reduction in phosphorylation of AKT in PRP): less than 24 hours
[1]; p-AKT Ser473
  Dose levels at which p-AKT was consistently reduced in PRP: 8 to 96 mg
[1]; single dose, 2 hrs post-dose
  Dose with significant inhibition of PI3K signalling (reduction of AKT phosphorylation) in PRP: ≥ 32 mg
Advanced solid tumors; 48 mg BID
  Response by GCIG CA125 criteria, patient with PIK3CA H1047R-mutated clear cell ovarian cancer: partial response; also recorded: GCIG CA125 response
  Time on study of patient with GCIG CA125 response: 6 cycles
Advanced solid tumors; 72 mg BID
  Clinical response, heavily pre-treated patient with triple negative breast cancer (no PIK3CA or AKT mutations): marked symptomatic and objective improvement in their cutaneous skin lesions
Advanced solid tumors; all patients
  RECIST partial or complete responses: no RECIST partial or complete responses
  Study participants with best response of stable disease by RECIST: 21%
[2]; 2mg (QD), AUC0-24h repeat dose / single dose, mean, n=3
  Accumulation ratio: 0.912(3)
[2]; 4 mg (QD), AUC0-24h repeat dose / single dose, mean, n=3
  Accumulation ratio: 1.54(3)
[2]; 8 mg (QD), AUC0-24h repeat dose / single dose, mean, n=2
  Accumulation ratio: 1.22(2)
[2]; 16 mg (QD), AUC0-24h repeat dose / single dose, n=1
  Accumulation ratio: 0.972(1)
[2]; 32 mg (QD), AUC0-24h repeat dose / single dose, mean, n=2
  Accumulation ratio: 1.57(2)
[2]; 48 mg (BID), AUC0-12h repeat dose / single dose, mean, n=2
  Accumulation ratio: 1.10(2)
[2]; 56 mg (BID), AUC0-12h repeat dose / single dose, mean, n=2
  Accumulation ratio: 1.72(2)
[2]; 56 mg (QD), AUC0-24h repeat dose / single dose, mean, n=3
  Accumulation ratio: 1.07(3)
[2]; 72 mg (BID), AUC0-12h repeat dose / single dose, n=1
  Accumulation ratio: 2.25(1)
[2]; 96 mg (QD), AUC0-24h repeat dose / single dose, mean, n=3
  Accumulation ratio: 0.640(3)
[2]; doses above 56 mg QD
  AUC at doses above the dose-proportional range: no further increase in AUC; also recorded: no significant increments in AUC
[2]; 2 mg, AUC0-24h, 2mg (QD), repeat dose, mean, n=3
  AUC(0-t): 48.8 ng·h/mL
[2]; 2 mg, AUClast, 2mg (QD), single dose, mean, n=3, AUClast = AUC0-72h
  AUC(0-t): 53 ng·h/mL
[2]; 2 mg, 2mg (QD), repeat dose, mean, n=3
  Cmax: 9.92 ng/mL
[2]; 2 mg, 2mg (QD), single dose, mean, n=3
  Cmax: 10 ng/mL
[2]; 2 mg, t1/2, 2mg (QD), single dose, mean, n=3
  half-life: 7.52 h
[2]; 4 mg, AUC0-24h, 4 mg (QD), repeat dose, mean, n=3
  AUC(0-t): 167 ng·h/mL
[2]; 4 mg, AUClast, 4 mg (QD), single dose, mean, n=3, AUClast = AUC0-72h
  AUC(0-t): 112 ng·h/mL
[2]; 4 mg, 4 mg (QD), repeat dose, mean, n=3
  Cmax: 22.5 ng/mL
[2]; 4 mg, 4 mg (QD), single dose, mean, n=3
  Cmax: 17.2 ng/mL
[2]; 4 mg, t1/2, 4 mg (QD), single dose, mean, n=3
  half-life: 8.3 h
[2]; 8 mg, AUC0-24h, 8 mg (QD), repeat dose, mean, n=2
  AUC(0-t): 159 ng·h/mL
[2]; 8 mg, AUClast, 8 mg (QD), single dose, mean, n=3, AUClast = AUC0-72h
  AUC(0-t): 133 ng·h/mL
[2]; 8 mg, 8 mg (QD), repeat dose, mean, n=2
  Cmax: 46.3 ng/mL
[2]; 8 mg, 8 mg (QD), single dose, mean, n=3
  Cmax: 41.1 ng/mL
[2]; 8 mg, t1/2, 8 mg (QD), single dose, mean, n=3
  half-life: 23.7 h
[2]; 16 mg, AUC0-24h, 16 mg (QD), repeat dose, mean, n=2
  AUC(0-t): 621 ng·h/mL
[2]; 16 mg, AUClast, 16 mg (QD), single dose, n=1, AUClast = AUC0-72h
  AUC(0-t): 883 ng·h/mL
[2]; 16 mg, 16 mg (QD), repeat dose, mean, n=3
  Cmax: 100 ng/mL
[2]; 16 mg, 16 mg (QD), single dose, n=1
  Cmax: 113 ng/mL
[2]; 16 mg, t1/2, 16 mg (QD), single dose, n=1
  half-life: 13.7 h
[2]; 32 mg, AUC0-24h, 32 mg (QD), repeat dose, mean, n=2
  AUC(0-t): 1740 ng·h/mL
[2]; 32 mg, AUClast, 32 mg (QD), single dose, mean, n=4, AUClast = AUC0-72h
  AUC(0-t): 859 ng·h/mL
[2]; 32 mg, 32 mg (QD), repeat dose, mean, n=3
  Cmax: 345 ng/mL
[2]; 32 mg, 32 mg (QD), single dose, mean, n=4
  Cmax: 165 ng/mL
[2]; 32 mg, t1/2, 32 mg (QD), single dose, mean, n=4
  half-life: 12.2 h
[2]; 48 mg
  half-life: 10.2 h
[2]; 48 mg, AUC0-24h, 48 mg (BID) = MTD, repeat dose (steady state), mean, n=5, calculated based on data from 0 to 12 hours (AUC0-12h)
  AUC(0-t): 1550 ng·h/mL
[2]; 48 mg, AUClast, 48 mg (BID) = MTD, single dose, mean, n=4, AUClast = AUC0-72h
  AUC(0-t): 1270 ng·h/mL
[2]; 48 mg, 48 mg (BID) = MTD, repeat dose (steady state), mean, n=5
  Cmax: 175 ng/mL
[2]; 48 mg, 48 mg (BID) = MTD, single dose, mean, n=5
  Cmax: 172 ng/mL
[2]; 56 mg, AUC0-24h, 56 mg (BID), repeat dose, mean, n=2, calculated based on data from 0 to 12 hours (AUC0-12h)
  AUC(0-t): 5940 ng·h/mL
[2]; 56 mg, AUC0-24h, 56 mg (QD), repeat dose, mean, n=3
  AUC(0-t): 748 ng·h/mL
[2]; 56 mg, AUClast, 56 mg (BID), single dose, mean, n=5, AUClast = AUC0-72h
  AUC(0-t): 3030 ng·h/mL
[2]; 56 mg, AUClast, 56 mg (QD), single dose, mean, n=3, AUClast = AUC0-72h
  AUC(0-t): 969 ng·h/mL
[2]; 56 mg, 56 mg (BID), repeat dose, mean, n=3
  Cmax: 331 ng/mL
[2]; 56 mg, 56 mg (BID), single dose, mean, n=5
  Cmax: 428 ng/mL
[2]; 56 mg, 56 mg (QD), repeat dose, mean, n=3
  Cmax: 184 ng/mL
[2]; 56 mg, 56 mg (QD), single dose, mean, n=3
  Cmax: 163 ng/mL
[2]; 56 mg, t1/2, 56 mg (BID), single dose, mean, n=5
  half-life: 16.3 h
[2]; 56 mg, t1/2, 56 mg (QD), single dose, mean, n=3
  half-life: 14.5 h
[2]; 72 mg, AUC0-24h, 72 mg (BID), repeat dose, n=1, calculated based on data from 0 to 12 hours (AUC0-12h)
  AUC(0-t): 5580 ng·h/mL
[2]; 72 mg, AUClast, 72 mg (BID), single dose, mean, n=3, AUClast = AUC0-72h
  AUC(0-t): 2480 ng·h/mL
[2]; 72 mg, 72 mg (BID), repeat dose, n=1
  Cmax: 631 ng/mL
[2]; 72 mg, 72 mg (BID), single dose, mean, n=3
  Cmax: 265 ng/mL
[2]; 72 mg, t1/2, 72 mg (BID), single dose, mean, n=3
  half-life: 18.3 h
[2]; 96 mg, AUC0-24h, 96 mg (QD), repeat dose, mean, n=3
  AUC(0-t): 691 ng·h/mL
[2]; 96 mg, AUClast, 96 mg (QD), single dose, mean, n=4, AUClast = AUC0-72h
  AUC(0-t): 1650 ng·h/mL
[2]; 96 mg, 96 mg (QD), repeat dose, mean, n=3
  Cmax: 103 ng/mL
[2]; 96 mg, 96 mg (QD), single dose, mean, n=4
  Cmax: 206 ng/mL
[2]; 96 mg, t1/2, 96 mg (QD), single dose, mean, n=3
  half-life: 23.2 h
[2]; oral
  Dose range with dose proportionality of AUC: 2 to 56 mg
Class III PI3K
  Inhibitory activity against class III PI3K: no inhibitory activity
